Results reported in paper PMC3437501 (European Journal of Pain (London, England), 2011).
“Also recorded” adds a separate entry of the source. Marks after values point to notes of the source that are not given here.

Legend:
[1] = Pharmacokinetics of etoricoxib in plasma, CSF and tissue exudate; format: in vivo, human; details: for Cmax / Tmax / Kp: human, 120 mg; for Kp: CSF/plasma
How it was run: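 Six hip-arthroplasty patients given oral 120 mg at 6:30 a.m. on surgery day and 24 h later. Blood and intrathecal-catheter CSF sampled predose and 1.5–48 h, first 1 mL CSF discarded; drain exudate collected hourly windows. LC-MS/MS with phenazone internal standard, LOQ 0.2 ng/mL, validated 0.2–200 ng/mL. AUC0–24 h by linear trapezoidal method; CSF/plasma ratio from AUCs, maximal ratio from individual concentrations.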

interleukin 6 (IL6) = assay: Interleukin 6 in plasma, CSF and tissue exudate; format: in vivo, human
How it was run: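 Osteoarthritis patients (59–77 y) undergoing hip arthroplasty under spinal bupivacaine, given oral test compound 120 mg or placebo at 6:30 a.m. on surgery day and next day. Plasma and CSF sampled predose and 1.5–48 h; drain exudate collected over 60 min before 4–48 h, centrifuged, frozen −30 °C. IL6 by ELISA (LOQ 7.8 pg/mL); partial AUCs by linear trapezoidal rule.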

prostaglandin E2 (PGE2) = assay: Prostaglandin E2 in tissue exudate, plasma and CSF; format: in vivo, human
How it was run: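 Hip-arthroplasty patients dosed orally with 120 mg test compound or placebo on surgery day and next day. Drain exudate collected over 60 min before 4, 8, 12, 24, 26, 32, 48 h, centrifuged, supernatant frozen −30 °C. PGE2 in exudate and plasma by ELISA (LOQ 15 pg/mL). CSF PGE2 by solid-phase extraction LC-MS/MS with prostaglandin D2-d4 (LOQ 25–200 pg/mL). Partial AUCs by trapezoidal rule.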

[2] = Patient ratings of post-operative pain, satisfaction and sleep disturbance; format: in vivo, human; details: first 24 h; interaction p = 0.036
How it was run: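 Patients dosed orally with 120 mg test compound or placebo on surgery day and next day, double-blind. Global pain and operated-hip pain at rest and passive movement rated on 11-point scale (0 = no pain, 10 = worst) at 4, 8, 12, 24, 26, 32, 48 h. Satisfaction with analgesia on numeric rating scale; sleep disturbance (0–10) at 24, 48, 72 h.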

[3] = Post-operative consumption of intrathecal bupivacaine and piritramide; format: in vivo, human
How it was run: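 After spinal bupivacaine 0.5% via lumbar intrathecal catheter, 0.01% bupivacaine infused intrathecally at 4–6 mL/h plus patient-controlled boluses up to 1 mL every 10 min, 4-h lockout 40 mL. Breakthrough pain: piritramide i.v. up to 5 mg (s.c. up to 15 mg). Total consumption, requests, delivered boluses and request times recorded. Patient lacking catheter excluded.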

[4] = Safety: adverse events and blood loss during surgery; format: in vivo, human
[5] = cited from earlier work
[6] = same dose; ref Fletcher et al., [1995]; cited from earlier work
[7] = tissue exudate, 12–24 h, mean, n = 6
[8] = tissue exudate, 24–36 h, mean, n = 6
[9] = tissue exudate, 36–47 h, mean, n = 6

## Cc1ccc(-c2ncc(Cl)cc2-c2ccc(S(C)(=O)=O)cc2)cn1 [Etoricoxib, etoricoxib]
[1]; CSF, po
  Cmax: 160 ng/mL
  Tmax: 1.5 h
[1]; oral, CSF/plasma ratio AUC 0–24 h, individual ratios, mean (range)
  Kp: 0.041
[1]; oral, Maximal CSF/plasma conc. ratio, individual maximal concentration ratio, mean (SD)
  Kp: 0.122
[1]; oral
  Tmax: < 2 h
[1]; plasma, po
  Cmax: 1880 ng/mL
  Tmax: 1.5 h
[1]; individual ratios, mean (range), subgroup n = 5
  CSF/plasma ratio AUC 0–48 h: 4.7 (2.8–8.1) ^b %
[1]; median (range)
  tmax for CSF/plasma conc. ratio: 1.75 (1.5–32) h
Interleukin 6 (IL6); CSF, 1.5–12 h, mean, n = 6
  IL6 cerebrospinal fluid (w/o R111) AUC (1.5–12 h): 340 pg·h/mL
Interleukin 6 (IL6); CSF, 12–24 h, mean, n = 6
  IL6 cerebrospinal fluid (w/o R111) AUC (12–24 h): 660 pg·h/mL
Interleukin 6 (IL6); CSF, 24–36 h, mean, n = 5
  IL6 cerebrospinal fluid (w/o R111) AUC (24–36 h): 575 pg·h/mL
Interleukin 6 (IL6); CSF, 36–48 h, mean, n = 5
  IL6 cerebrospinal fluid (w/o R111) AUC (36–48 h): 436 pg·h/mL
Interleukin 6 (IL6); plasma, 1.5–12 h, mean, n = 6
  IL6 plasma AUC (1.5–12 h): 435 pg·h/mL
Interleukin 6 (IL6); plasma, 12–24 h, mean, n = 6
  IL6 plasma AUC (12–24 h): 596 pg·h/mL
Interleukin 6 (IL6); plasma, 24–36 h, mean, n = 6
  IL6 plasma AUC (24–36 h): 598 pg·h/mL
Interleukin 6 (IL6); plasma, 36–48 h, mean, n = 6
  IL6 plasma AUC (36–48 h): 409 pg·h/mL
Interleukin 6 (IL6); plasma, time after surgery
  Time until plasma IL6 returned to preoperative levels: ≤ 20 h
Interleukin 6 (IL6); tissue exudate, 4–12 h, mean, n = 6
  IL6 tissue exudate AUC (4–12 h): 479 ng·h/mL
Interleukin 6 (IL6); [7]
  IL6 tissue exudate AUC (12–24 h): 1606 ng·h/mL
Interleukin 6 (IL6); [8]
  IL6 tissue exudate AUC (24–36 h): 1200 ng·h/mL
Interleukin 6 (IL6); [9]
  IL6 tissue exudate AUC (36–47 h): 861 ng·h/mL
Prostaglandin E2 (PGE2); plasma and CSF, both groups, differences not significant
  Concentrations of PGE2 in plasma and CSF: near or below the LOQ
Prostaglandin E2 (PGE2); preoperative administration
  PGE2 production in the surgical wound: complete blockade
Prostaglandin E2 (PGE2); tissue exudate (hip drain), 4–12 h, mean, n = 6
  PGE2 tissue exudate AUC (4–12 h): 40 ng·h/mL
Prostaglandin E2 (PGE2); [7]
  PGE2 tissue exudate AUC (12–24 h): 48 ng·h/mL
Prostaglandin E2 (PGE2); [8]
  PGE2 tissue exudate AUC (24–36 h): 29 ng·h/mL
Prostaglandin E2 (PGE2); [9]
  PGE2 tissue exudate AUC (36–47 h): 16 ng·h/mL
Prostaglandin E2 (PGE2); wound fluid, versus fast increase in placebo group, treatment p = 0.014
  PGE2 concentration in wound fluid: remained low throughout
[2]
  Post-operative analgesic satisfaction versus placebo: significantly higher
[3]; 2 to 48 h, main effect treatment p = 0.003
  Demand for piritramide versus placebo: significantly higher in the placebo group
[3]; only during the first 12 h post-operatively, main effect treatment p = 0.052
  On request local anaesthetic administration versus placebo: higher in the placebo group
[4]; 120 mg 2 h before surgery, mean (SD), n = 6
  Intra-OP BL (blood loss during surgery): 383 (98) mL
[4]; either treatment group
  Unwanted drug effects: not seen
[5]; ref Agrawal et al., [2003]
  Absorption, bioavailability and elimination: fast absorption, high bioavailability and slow elimination

## Cc1ccc(-c2cc(C(F)(F)F)nn2-c2ccc(S(N)(=O)=O)cc2)cc1 [celecoxib]
[5]; oral, ref Brune et al., [2010]
  Absorption / bioavailability: absorbed slowly and to show variable (low) bioavailability; also recorded: slow and incomplete absorption

## O=C(c1ccccc1)c1ccc2n1CCC2C(=O)O (stereo not shown) [ketorolac]
[6]
  Pain relief with preoperative versus post-operative administration: significantly superior with preoperative administration
